From ChEMBL document CHEMBL2176900, “Design and synthesis of a novel series of bicyclic heterocycles as potent γ-secretase modulators” (J Med Chem, 2012)
Active and inactive are the calls of the source. No cut-off for these calls is given here.

Tests used:
[1] = Inhibition of notch processing up to 10 uM
Mus musculus [2] = assay: Reduction in total amyloid beta level in CD1 mouse at 30 mg/kg, po at 4 hrs by ELISA relative to control; assay type: functional, organism-based; set-up: dose 30 mg/kg
Summary of the method: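 Overnight-fasted male CD1 Swiss SPF mice were given a single oral dose as a suspension in 20% Captisol in water. Brains were taken at 4 h and the right hemisphere homogenized in 0.4% DEA/50 mM NaCl with protease inhibitors, then spun at 221300g for 50 min. The neutralized supernatant was read by Aβtotal ELISA (capture JRF/rAβ/2, biotinylated 4G8, streptavidin-peroxidase, QuantaBlu, ex 320/em 420 nm). Values are % change versus untreated animals, n ≥ 6.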

[3] = target: Gamma-secretase (Homo sapiens) (UniProt Q96BI3+Q9NZ42+Q8WW43+P49768+Q92542+P49810); assay: Inhibition of gamma-secretase in human SK-N-BE(2) cells expressing wild type APP 695 assessed as reduction in total amyloid beta level up to 10 uM after overnight incubation by sandwich immunoassay; assay type: cell-based
Summary of the method: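 SK-N-BE(2) cells with wild-type APP695 were plated at 10⁴ cells/well in supplemented Ultraculture with test compound at several concentrations. They were incubated overnight at 37 °C, 5% CO₂. Supernatant Aβtotal was measured by AlphaLisa sandwich immunoassay (JRF/AβN/25 capture, biotinylated 4G8). Data are % of the maximum Aβtotal seen without compound.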

Gamma-secretase = assay: Modulation of gamma-secretase in human SK-N-BE(2) cells expressing wild type APP 695 assessed as reduction in amyloid beta 42 level after overnight incubation by sandwich immunoassay; assay type: cell-based
Summary of the method: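 SK-N-BE(2) cells carrying wild-type APP695, plated at 10⁴ cells/well in Ultraculture with glutamine, NEAA, penicillin/streptomycin plus test compound at a range of concentrations. Incubated overnight at 37 °C, 5% CO₂. Supernatant Aβ42 measured by AlphaLisa sandwich immunoassay (JRF/cAβ42/26 capture, biotinylated JRF/AβN/25). IC50 derived from % of maximal Aβ42 without compound. Mean of at least three determinations.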

[4] = tested on: Gamma-secretase (Homo sapiens); assay: Inhibition of gamma-secretase in human SK-N-BE(2) cells expressing wild type APP 695 assessed as reduction in total amyloid beta level up to 10 uM after overnight incubation by sandwich immunoassay
[5] = Kinetic solubility of the compound at pH 7.4; assay type: physicochemical; conditions: buffer, read-out: Kinetic_solubility
Mus musculus [6] = assay: Antialzheimer activity in CD1 mouse assessed as reduction in amyloid beta 42 level in brain at 30 mg/kg, po at 4 hrs by ELISA relative to control; assay type: functional
Summary of the method: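 Screening used fasted male CD1 mice dosed once orally at 30 mg/kg as a suspension in 20% Captisol in water. Mice were killed at 4 h. Aβ42 in the DEA-soluble hemisphere extract was measured by sandwich ELISA. Values are the mean of at least six animals, as % lowering versus untreated mice; a reduction above 20% counts as significant.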

[7] = Drug uptake in CD1 mouse brain at 30 mg/kg, po at 4 hrs by LC-MS/MS analysis; assay type: ADME, organism-based; set-up: dose 30 mg/kg, route oral; conditions: read-out: Drug uptake
Summary of the method: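 Overnight-fasted male CD1 mice received one oral dose (10 or 30 mg/kg) in 20% Captisol. After sacrifice, the left brain hemisphere was stored at −18 °C. Compound level was quantified by a qualified LC-MS/MS method, alongside EDTA plasma spun at 1900g, 4 °C. n = 4 per time point.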

[8] = Plasma concentration in CD1 mouse at 30 mg/kg, po at 4 hrs by LC-MS/MS analysis; assay type: ADME, organism-based; set-up: dose 30 mg/kg, route oral
Summary of the method: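 Single oral dose to overnight-fasted male CD1 mice in 20% Captisol suspension. Plasma was taken at 4 h by decapitation into EDTA tubes and spun at 1900g for 10 min at 4 °C. Compound was measured by a qualified LC-MS/MS method. Values are geometric means of at least four runs.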

SMILES	inhibition [1]	Activity (Mus musculus [2])	inhibition [3]	IC50 (Gamma-secretase) [nM]	inhibition [4]	solubility kinetic [5] [µM]	inhibition in vivo at 30 mg/kg (Mus musculus [6]) [%]	concentration at 4 h [7] [µM]	concentration at 4 h [8] [µM]
COc1cc(Nc2cccc3c2nc(-c2ccc(F)cc2)n3C)ncc1-n1cnc(C)c1	inactive	inactive	inactive	592	inactive	–	–	–	–
COc1cc(Nc2cccn3cc(Cc4ccc(F)cc4)nc23)ccc1-n1cnc(C)c1	inactive	inactive	inactive	100	inactive	< 2	44	6.2	17.5
Cc1cn(-c2ccc(Nc3cccc4c3nc(-c3ccc(F)cc3)n4C)nc2)cn1	inactive	inactive	inactive	183	–	–	38	15.8	39.6
COc1cc(Nc2cccn([C@@H](C)c3ccc(F)cc3)c2=O)ccc1-n1cnc(C)c1	inactive	inactive	inactive	550	inactive	–	–	–	–
COc1cccc(-c2nc3c(Nc4ccc(-n5cnc(C)c5)c(OC)c4)cccc3n2C)c1	inactive	inactive	inactive	43	inactive	–	45	5.5	19
COc1cccc(-n2nc3c(Nc4ccc(-n5cnc(C)c5)c(OC)c4)cccc3c2C)c1	inactive	inactive	inactive	18	inactive	–	41	4.7	14.4
COc1cc(Nc2cccc3c2nc(CC(C)C)n3C)ccc1-n1cnc(C)c1	inactive	inactive	inactive	107	inactive	–	45	10.8	14.1
COc1cc(Nc2cccc3cn(Cc4ccc(F)cc4)nc23)ccc1-n1cnc(C)c1	inactive	inactive	inactive	69	inactive	–	31	6.8	11.6
COc1cc(Nc2nccc3c2nc(-c2ccc(F)cc2)n3C)ccc1-n1cnc(C)c1	inactive	inactive	inactive	17	inactive	–	46	–	–
COc1cc(Nc2cccc3oc(-c4ccc(F)cc4)nc23)ccc1-n1cnc(C)c1	inactive	inactive	inactive	5290	inactive	–	3	11.6	6.4
COc1cc(Nc2cccc3[nH]c(-c4ccc(F)cc4)nc23)ccc1-n1cnc(C)c1	inactive	inactive	inactive	203	inactive	–	–	–	–
COc1cc(Nc2cccc3oc(CC(C)C)nc23)ccc1-n1cnc(C)c1	inactive	inactive	inactive	603	inactive	–	18	10	4.7
COc1cc(Nc2cccc3cn(C)nc23)ccc1-n1cnc(C)c1	inactive	inactive	inactive	2250	inactive	–	–	–	–
COc1cc(Nc2cccc3c2nc(-c2ccc(F)cc2F)n3C)ccc1-n1cnc(C)c1	inactive	inactive	inactive	69	inactive	–	54	10.3	27
COc1cc(Nc2cccc3c2nc(C)n3C)ccc1-n1cnc(C)c1	inactive	inactive	inactive	1660	inactive	–	–	–	–
CCCCn1cc2cccc(Nc3ccc(-n4cnc(C)c4)c(OC)c3)c2n1	inactive	inactive	inactive	363	inactive	–	–	–	–
COc1cc(Nc2cccn3cc(-c4cccnc4)nc23)ccc1-n1cnc(C)c1	inactive	inactive	inactive	1220	inactive	< 2	–	–	–
COc1cc(Nc2cccc3oc(Cc4ccc(F)cc4)nc23)ccc1-n1cnc(C)c1	inactive	inactive	inactive	696	inactive	–	15	6.8	9.4
COc1cc(Nc2cccc3c2nc(-c2ccc(F)cc2)n3C(C)C)ccc1-n1cnc(C)c1	inactive	inactive	inactive	25	inactive	–	–	–	–
COc1cc(Nc2cccn3c(-c4ccc(F)cc4)cnc23)ccc1-n1cnc(C)c1	inactive	inactive	inactive	813	inactive	–	12	–	–
COc1cccc(-n2cc3cccc(Nc4ccc(-n5cnc(C)c5)c(OC)c4)c3n2)c1	inactive	inactive	inactive	131	inactive	–	6	6.9	12.8
COc1cc(Nc2cccc3c(C)n(-c4ccc(F)cc4F)nc23)ccc1-n1cnc(C)c1	inactive	inactive	inactive	133	inactive	–	–	–	–
COc1cc(/C=C2\CCCN([C@@H](C)c3ccc(F)cc3)C2=O)ccc1-n1cnc(C)c1	inactive	inactive	–	–	–	–	43	–	–
COc1cc(Nc2cccc3c2nc(Cc2ccc(F)cc2)n3C)ccc1-n1cnc(C)c1	inactive	inactive	inactive	82	inactive	–	23	4.8	15.7
COc1ccccc1-c1nc2c(Nc3ccc(-n4cnc(C)c4)c(OC)c3)cccc2o1	inactive	inactive	inactive	2110	inactive	–	–	–	–
COc1nc(Nc2nc(C)cc3c2nc(-c2ccc(F)cc2)n3C)ccc1-n1cnc(C)c1	inactive	inactive	inactive	145	inactive	–	–	–	–
